Measurements from ChEMBL document CHEMBL4406830, “Galloyl esters of trans-stilbenes are inhibitors of FASN with anticancer activity on non-small cell lung cancer cells” (Eur J Med Chem, 2019).
Active and inactive are the calls of the source. The rule behind the calls is not given here.

Columns and labels:
NCI-H1703 [1] = test: Antiproliferative activity against human NCI-H1703 cells expressing FASN assessed as growth inhibition at 25 uM after 72 hrs by MTS assay relative to control; format: functional; conditions: NCI-H1703, 72 h
Outline: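 H1703 cells were treated with a single 25 µM concentration for 72 h. Viability was measured by MTS at 490 nm, with 0.1% DMSO and media-only correction, relative to untreated control. Mean ± SD of n = 3 independent determinations, unpaired t test against control.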

NCI-H1703 [2] = test: Induction of apoptosis in human NCI-H1703 cells expressing FASN assessed as cell death at 5 to 100 uM after 72 hrs by Annexin-V FITC staining/PI-based flow cytometry; format: functional
PC-9 = test: Induction of apoptosis in human PC9 cells harboring FASN expression and EGFR delE746-A750 mutant assessed as cell death at 5 to 100 uM after 72 hrs by Annexin-V FITC/PI staining-based flow cytometry; format: functional
[3] = target: Fatty acid synthase (Homo sapiens) (UniProt P49327); test: Inhibition of full length human FASN transfected in HeLa cell lysates at 10 uM using acetyl Co-A/malonyl Co-A as substrate preincubated with enzyme for 2 hrs followed by substrate addition measured after 10 mins in presence of NADPH by microplate reader analysis; format: subcellular; conditions: Lysate
Outline: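 Human FASN was made by in vitro translation from a FASN plasmid. Lysate was diluted 3:7 in 100 mM potassium phosphate, pH 6.5, 1 mM EDTA. It was preincubated with compound (10 µM final) for 2 h at 37 °C. Buffer containing acetyl-CoA (55 µM) and NADPH (330 µM) was added, then the reaction was started with malonyl-CoA (500 µM stock). A340 was read at 0 and 10 min; triplicates.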

[4] = target: Fatty acid synthase (Homo sapiens) (UniProt P49327); test: Inhibition of FASN in human PC9 cells harboring FASN expression and EGFR delE746-A750 mutant assessed as disruption of AKT/FASN positive feedback loop by measuring decrease in FASN expression at 5 uM after 48 hrs by Western immunoblot based densitometric assay relative to control; format: cell-based
Outline: (§1)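 PC-9 or H1703 cells were seeded at 8 × 10^5 per 100 mm dish and treated for 48 h at 1 or 5 µM (or 5, 50 and 100 µM). RIPA lysates were BCA-quantified and run on 8% SDS-PAGE, then transferred to PVDF. Blots were probed for FASN, AKT, phospho-AKT S473 and GAPDH and detected by ECL. Bands were quantified by densitometry and normalised to vehicle control.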

[5] = target: Fatty acid synthase (Homo sapiens) (UniProt P49327); test: Inhibition of FASN in human PC9 cells harboring FASN expression and EGFR delE746-A750 mutant assessed as disruption of AKT/FASN positive feedback loop by measuring decrease in FASN expression at 50 uM after 48 hrs by Western immunoblot based densitometric assay relative to control; format: cell-based; outline: as §1
[6] = target: Fatty acid synthase (Homo sapiens) (UniProt P49327); test: Inhibition of FASN in human PC9 cells harboring FASN expression and EGFR delE746-A750 mutant assessed as disruption of AKT/FASN positive feedback loop by measuring decrease in FASN expression at 100 uM after 48 hrs by Western immunoblot based densitometric assay relative to control; format: cell-based; outline: as §1
[7] = target: Fatty acid synthase (Homo sapiens) (UniProt P49327); test: Inhibition of FASN in human NCI-H1703 cells expressing FASN assessed as disruption of AKT/FASN positive feedback loop by measuring decrease in FASN expression at 5 uM after 48 hrs by Western immunoblot based densitometric assay relative to control; format: cell-based; outline: as §1
[8] = target: Fatty acid synthase (Homo sapiens) (UniProt P49327); test: Inhibition of FASN in human NCI-H1703 cells expressing FASN assessed as disruption of AKT/FASN positive feedback loop by measuring decrease in FASN expression at 50 uM after 48 hrs by Western immunoblot based densitometric assay relative to control; format: cell-based; outline: as §1
[9] = target: Fatty acid synthase (Homo sapiens) (UniProt P49327); test: Inhibition of FASN in human NCI-H1703 cells expressing FASN assessed as disruption of AKT/FASN positive feedback loop by measuring decrease in FASN expression at 100 uM after 48 hrs by Western immunoblot based densitometric assay relative to control; format: cell-based; outline: as §1
[10] = target: Fatty acid synthase (Homo sapiens) (UniProt P49327); test: Inhibition of FASN in human PC9 cells harboring FASN expression and EGFR delE746-A750 mutant assessed as disruption of AKT/FASN positive feedback loop by measuring reduction in AKT expression at 5 uM after 48 hrs by Western immunoblot based densitometric assay relative to control; format: cell-based; outline: as §1
[11] = target: Fatty acid synthase (Homo sapiens) (UniProt P49327); test: Inhibition of FASN in human PC9 cells harboring FASN expression and EGFR delE746-A750 mutant assessed as disruption of AKT/FASN positive feedback loop by measuring reduction in AKT expression at 50 uM after 48 hrs by Western immunoblot based densitometric assay relative to control; format: cell-based; outline: as §1
[12] = target: Fatty acid synthase (Homo sapiens) (UniProt P49327); test: Inhibition of FASN in human PC9 cells harboring FASN expression and EGFR delE746-A750 mutant assessed as disruption of AKT/FASN positive feedback loop by measuring reduction in AKT expression at 100 uM after 48 hrs by Western immunoblot based densitometric assay relative to control; format: cell-based; outline: as §1
[13] = target: Fatty acid synthase (Homo sapiens) (UniProt P49327); test: Inhibition of FASN in human NCI-H1703 cells expressing FASN assessed as disruption of AKT/FASN positive feedback loop by measuring decrease in AKT expression at 5 uM after 48 hrs by Western immunoblot based densitometric assay relative to control; format: cell-based; outline: as §1
[14] = target: Fatty acid synthase (Homo sapiens) (UniProt P49327); test: Inhibition of FASN in human NCI-H1703 cells expressing FASN assessed as disruption of AKT/FASN positive feedback loop by measuring decrease in AKT expression at 50 uM after 48 hrs by Western immunoblot based densitometric assay relative to control; format: cell-based; outline: as §1
[15] = target: Fatty acid synthase (Homo sapiens) (UniProt P49327); test: Inhibition of FASN in human NCI-H1703 cells expressing FASN assessed as disruption of AKT/FASN positive feedback loop by measuring decrease in AKT expression at 100 uM after 48 hrs by Western immunoblot based densitometric assay relative to control; format: cell-based; outline: as §1
[16] = target: Fatty acid synthase (Homo sapiens) (UniProt P49327); test: Inhibition of FASN in human PC9 cells harboring FASN expression and EGFR delE746-A750 mutant assessed as disruption of AKT/FASN positive feedback loop by measuring reduction in phosphorylated AKT expression at 5 uM after 48 hrs by Western immunoblot based densitometric assay relative to control; format: cell-based; outline: as §1
[17] = target: Fatty acid synthase (Homo sapiens) (UniProt P49327); test: Inhibition of FASN in human PC9 cells harboring FASN expression and EGFR delE746-A750 mutant assessed as disruption of AKT/FASN positive feedback loop by measuring reduction in phosphorylated AKT expression at 50 uM after 48 hrs by Western immunoblot based densitometric assay relative to control; format: cell-based; outline: as §1
[18] = target: Fatty acid synthase (Homo sapiens) (UniProt P49327); test: Inhibition of FASN in human PC9 cells harboring FASN expression and EGFR delE746-A750 mutant assessed as disruption of AKT/FASN positive feedback loop by measuring reduction in phosphorylated AKT expression at 100 uM after 48 hrs by Western immunoblot based densitometric assay relative to control; format: cell-based; outline: as §1
[19] = target: Fatty acid synthase (Homo sapiens) (UniProt P49327); test: Inhibition of FASN in human NCI-H1703 cells expressing FASN assessed as disruption of AKT/FASN positive feedback loop by measuring decrease in phosphorylated AKT expression at 5 uM after 48 hrs by Western immunoblot based densitometric assay relative to control; format: cell-based; outline: as §1
[20] = target: Fatty acid synthase (Homo sapiens) (UniProt P49327); test: Inhibition of FASN in human NCI-H1703 cells expressing FASN assessed as disruption of AKT/FASN positive feedback loop by measuring decrease in phosphorylated AKT expression at 50 uM after 48 hrs by Western immunoblot based densitometric assay relative to control; format: cell-based; outline: as §1
[21] = target: Fatty acid synthase (Homo sapiens) (UniProt P49327); test: Inhibition of FASN in human NCI-H1703 cells expressing FASN assessed as disruption of AKT/FASN positive feedback loop by measuring decrease in phosphorylated AKT expression at 100 uM after 48 hrs by Western immunoblot based densitometric assay relative to control; format: cell-based; outline: as §1

Sequence of Fatty acid synthase (Homo sapiens) (P49327 whole entry, looked up): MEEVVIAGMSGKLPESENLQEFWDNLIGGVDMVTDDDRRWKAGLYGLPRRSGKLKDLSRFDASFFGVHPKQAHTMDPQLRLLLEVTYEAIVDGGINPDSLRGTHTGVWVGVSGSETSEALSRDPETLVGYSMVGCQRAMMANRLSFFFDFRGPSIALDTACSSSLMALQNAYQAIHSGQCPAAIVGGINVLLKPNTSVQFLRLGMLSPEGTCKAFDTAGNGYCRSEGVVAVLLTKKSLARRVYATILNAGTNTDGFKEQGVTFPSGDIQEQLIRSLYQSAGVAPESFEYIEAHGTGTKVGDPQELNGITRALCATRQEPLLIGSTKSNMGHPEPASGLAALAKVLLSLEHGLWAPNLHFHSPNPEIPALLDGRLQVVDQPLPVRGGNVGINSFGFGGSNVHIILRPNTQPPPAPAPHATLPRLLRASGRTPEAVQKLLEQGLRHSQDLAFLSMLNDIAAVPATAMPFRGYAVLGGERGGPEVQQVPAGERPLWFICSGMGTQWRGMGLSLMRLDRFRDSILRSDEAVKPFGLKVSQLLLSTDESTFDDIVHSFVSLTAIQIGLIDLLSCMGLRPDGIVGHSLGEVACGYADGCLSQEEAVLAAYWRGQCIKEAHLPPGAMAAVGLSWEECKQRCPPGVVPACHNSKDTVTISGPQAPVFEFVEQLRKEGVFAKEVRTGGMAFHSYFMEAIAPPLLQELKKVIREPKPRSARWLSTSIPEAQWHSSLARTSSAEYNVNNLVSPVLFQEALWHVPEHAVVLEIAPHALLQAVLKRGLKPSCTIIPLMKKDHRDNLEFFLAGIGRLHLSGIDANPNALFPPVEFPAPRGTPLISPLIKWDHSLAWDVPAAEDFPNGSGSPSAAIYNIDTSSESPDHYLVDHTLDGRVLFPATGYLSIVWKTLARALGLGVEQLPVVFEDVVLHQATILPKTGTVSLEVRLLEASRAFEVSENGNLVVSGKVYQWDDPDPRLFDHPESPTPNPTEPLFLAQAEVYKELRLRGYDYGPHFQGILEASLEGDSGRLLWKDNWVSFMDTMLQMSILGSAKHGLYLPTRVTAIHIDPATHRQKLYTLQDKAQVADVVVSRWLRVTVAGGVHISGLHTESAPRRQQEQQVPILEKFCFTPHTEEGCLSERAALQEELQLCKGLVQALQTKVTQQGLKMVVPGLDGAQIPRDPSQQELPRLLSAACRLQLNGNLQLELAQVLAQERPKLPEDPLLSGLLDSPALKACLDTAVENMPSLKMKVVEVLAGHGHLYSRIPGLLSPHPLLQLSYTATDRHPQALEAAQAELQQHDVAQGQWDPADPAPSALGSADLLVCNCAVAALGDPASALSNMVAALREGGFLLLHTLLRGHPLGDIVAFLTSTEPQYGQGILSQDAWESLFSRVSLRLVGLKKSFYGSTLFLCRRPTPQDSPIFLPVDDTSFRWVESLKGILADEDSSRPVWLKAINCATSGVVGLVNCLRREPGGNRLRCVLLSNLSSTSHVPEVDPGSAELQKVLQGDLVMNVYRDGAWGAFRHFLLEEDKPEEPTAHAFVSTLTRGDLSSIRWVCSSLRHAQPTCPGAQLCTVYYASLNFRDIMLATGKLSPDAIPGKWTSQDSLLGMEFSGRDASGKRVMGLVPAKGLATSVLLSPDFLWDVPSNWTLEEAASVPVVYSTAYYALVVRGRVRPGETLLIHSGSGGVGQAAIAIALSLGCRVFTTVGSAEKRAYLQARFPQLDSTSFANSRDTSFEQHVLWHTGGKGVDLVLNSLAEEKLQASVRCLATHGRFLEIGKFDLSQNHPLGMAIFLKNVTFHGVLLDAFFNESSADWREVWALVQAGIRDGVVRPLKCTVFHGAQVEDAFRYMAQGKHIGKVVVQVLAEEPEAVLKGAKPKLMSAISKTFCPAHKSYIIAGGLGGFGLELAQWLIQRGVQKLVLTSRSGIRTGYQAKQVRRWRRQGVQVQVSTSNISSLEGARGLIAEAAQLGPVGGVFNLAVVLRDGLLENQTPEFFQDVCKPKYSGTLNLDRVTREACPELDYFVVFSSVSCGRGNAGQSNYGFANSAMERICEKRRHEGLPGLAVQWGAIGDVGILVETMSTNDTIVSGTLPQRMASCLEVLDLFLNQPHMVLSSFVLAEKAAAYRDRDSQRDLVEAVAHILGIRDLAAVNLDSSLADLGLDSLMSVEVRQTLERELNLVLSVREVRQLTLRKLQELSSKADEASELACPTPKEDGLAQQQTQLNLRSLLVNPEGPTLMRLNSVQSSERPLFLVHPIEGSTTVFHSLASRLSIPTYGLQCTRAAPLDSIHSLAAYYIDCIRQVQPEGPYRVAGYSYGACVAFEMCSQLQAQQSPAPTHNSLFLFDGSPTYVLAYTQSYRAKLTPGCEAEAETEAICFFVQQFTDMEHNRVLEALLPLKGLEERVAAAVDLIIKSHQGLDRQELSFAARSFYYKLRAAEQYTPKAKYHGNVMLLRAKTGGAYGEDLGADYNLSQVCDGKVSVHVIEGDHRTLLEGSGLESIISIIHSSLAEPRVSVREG

## COc1cc(C(=O)Oc2ccc(/C=C/c3cccc(OC(=O)c4cc(OC)c(OC)c(OC)c4)c3)cc2)cc(OC)c1OC
NCI-H1703 [1]
  inhibition at 25 µM: < 50%
NCI-H1703 [2]
  Activity: inactive
PC-9
  Activity: inactive
[3]
  inhibition: inactive
[4]
  Ratio: 0.99
[5]
  Ratio: 1.01
[6]
  Ratio: 1.04
[7]
  Ratio: 1.05
[8]
  Ratio: 1.12
[9]
  Ratio: 1.05
[10]
  Ratio: 0.99
[11]
  Ratio: 1.01
[12]
  Ratio: 0.98
[13]
  Ratio: 1.09
[14]
  Ratio: 0.99
[15]
  Ratio: 1
[16]
  Ratio: 1.02
[17]
  Ratio: 0.95
[18]
  Ratio: 0.88
[19]
  Ratio: 0.97
[20]
  Ratio: 0.82
[21]
  Ratio: 0.73
